ABCB6 inh MLPCN – ABCB6 transporter inhibitors, primary screen, K562-ABCB6 cells, flow cytometry, MLPCN library | ATP-binding cassette sub-family B member 6 (Homo sapiens), Q9NP58 | 360,000 compounds, 0.19% hits | K562-ABCB6 porphyrin accumulation, 1 h; active compounds read low | fluorescence ratio to DMSO, % at 10 µM;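 active = fluorescence ratio to DMSO below 75%, the collection mean minus 3 SD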;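 also: signal is porphyrin accumulated inside mitochondria; lower ratio means ABCB6 inhibition with less porphyrin fluorescence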
PG9 Ab binder – binders of HIV-1 gp120 antibody PG9, primary screen, biochemical, TR-FRET; 360,000 compounds, 0.43% hits; inhibition, % at 6.7 µM; HIV-1 gp120 / PG9 antibody interaction; TR-FRET gp120-PG9 antibody binding; in the data active = inhibition above about 8.5%
Arr AP2 block – inhibitors of beta-arrestin/AP2 binding, primary screen, biochemical, GPCR trafficking, flow cytometry; AID 504490, 2011; 340,000 compounds, 0.31% hits; inhibition, % at 10 µM; beta-arrestin 1 C-terminal peptide binding to AP2 beta2-adaptin appendage (human); FITC-arrestin peptide / GST-AP2 beads; AP2 beta2 appendage carries R879A mutation;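 active = inhibition above a set limit, near 3 SD of compounds lacking own fluorescence, cut at about 54% in these data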
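System: GST-AP2 R879A glutathione beads | Also added: FITC-arrestin peptide, 50 nM | Times: 12 min plus 1 h, RT | Signal: Bead flow cytometry, FITC channel | Buffer or medium: PBS with 0.05% Tween 20 and 0.1% BSA | Read-out basis: Percent drop in bead-associated FITC signal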
hiPSC survival – enhancers of single-cell hiPSC survival, primary screen, ATPlite luminescence; 100% = ROCK inhibitor wells, 0% = DMSO; survival enhancement, % at 20 µM; 360,000 compounds, 0.044% hits; AID 602274, 2012; in the data active = survival enhancement above about 18%;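 also: cells exposed to compounds for 16 hours before the ATP read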
Arr-AP2 CP1 – inhibitors of arrestin peptide binding to AP2, confirmation, biochemical, cherry pick 1, flow cytometry beads. GST-AP2 beads, FITC arrestin peptide binding; GST-fused beta2-adaptin appendage, R879A mutant. inhibition, % at 10 µM. 1,300 compounds, 2% hits. shares compounds with Arr AP2 block;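 active = inhibition above a set limit, roughly 3 SD of non-fluorescent compound noise, cut at about 38% in these data; inactive = inhibition at or below that limit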;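 also: loss of bead fluorescence from 50 nM FITC arrestin peptide bound to appendage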
GST-FITC bead – GST-fluorescein capture on glutathione beads, confirmation, artefact control for arrestin-AP2 inhibitor project, biochemical, cherry pick 1, flow cytometry; shares compounds with Arr AP2 block; GST-fluorescein binding to GSH beads, fluorescence, counter-screen; inhibition, % at 10 µM; 1,300 compounds, 2% hits;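 active = inhibition above 50%, about 3 SD of the inhibition seen with non-fluorescent compounds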;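 also: fluorescein maleimide labelled GST captured on 4 micron glutathione beads; higher means more loss of bead fluorescence from quenching or blocked binding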
A number is an active result; n = inactive; x = no result given. This is a sample that favours compounds with a hit; in the whole collection about 0.89% have one here.

SMILES	ABCB6 inh MLPCN	PG9 Ab binder	Arr AP2 block	hiPSC survival	Arr-AP2 CP1	GST-FITC bead
C[C@@H]1C=CCCO[C@]12C(=O)N(Cc1ccc(Br)cc1)c1ccccc12	x	n	x	x	x	x
CCOC(=O)c1ccccc1NC(=O)COC(=O)c1ccccc1C(=O)N(C)c1ccccc1	n	n	n	n	x	x
CCc1ccccc1NC(=O)CNC(=O)c1cn(Cc2ccccc2)nc1-c1cccnc1	n	n	64	n	n	n
COc1cccc(C(=O)Nc2cc3c(cc2N2CCCC2)n(C)c(=O)n3C)c1	n	n	n	n	n	n
Cc1ccc(C(=O)N2CCC[C@@H]2C(=O)N2CCC[C@H]2C(=O)NCc2ccccc2)cc1	x	n	x	x	x	x
Cc1ccc(OCCSc2nc3ccccc3n2CC(=O)O)cc1C	n	n	54	n	n	n
c1ccc(-c2ccccc2OCCCN2CCOCC2)cc1	n	n	n	n	x	x
COC(=O)[C@H]1[C@@H](O)[C@@]2(O)c3c(OC)cc(OC)cc3O[C@@]2(c2ccc(OC)cc2)[C@@H]1c1ccc(F)cc1	x	n	x	x	x	x
CCc1nc(SCC(=O)NCCc2ccccc2)c2oc3ccccc3c2n1	n	n	n	n	x	x
Cc1cc(NC(=O)c2sccc2C)n(-c2nc3ccccc3[nH]2)n1	n	n	n	n	n	n
Cn1c(=O)n(C)c2cc(N3CCOCC3)c(NC(=O)c3cccc(Cl)c3)cc21	n	n	n	n	n	n
Cc1ccc(C(=O)C2=C(O)C(=O)N(CCCn3ccnc3)C2c2ccc(OC(C)C)cc2)o1 (stereo not given)	n	41	n	n	x	x
CCOC(=O)C1CCN(C(=O)c2ccc(N3CCOCC3)c([N+](=O)[O-])c2)CC1	n	n	64	n	n	n
O=C1c2ccccc2/C(=C\c2ccc(O[C@@H]3CCCCO3)cc2)N1c1ccccc1	x	n	x	x	x	x
COc1ccc(CCn2cnn3c(=O)c4ccccc4nc3c2=O)cc1OC	x	n	x	x	x	x
Cc1nc(SCC(=O)NC2CCCC2)c2c(C)c(C)sc2n1	n	n	n	n	x	x
CC(=O)Nc1nc(C)c(C(C)=O)s1	n	n	n	n	x	x
N#Cc1ccc(CSc2ccccn2)c(Cl)c1	n	n	63	n	n	n
O=C(CC1SCCNC1=O)Nc1ccc(F)c(Cl)c1 (stereo not given)	n	n	n	n	x	x
COc1ccc(CN(C)CCCn2cnc3c(OCc4ccccc4)ncnc32)cc1	n	n	n	n	x	x
C=CCCC(=O)N1C[C@H]2CCN(C)[C@H]2C[C@H]1c1ccccc1Br	x	n	x	x	x	x
CCC1=[N+](C)CCn2c(C)ccc21	n	n	83.2	n	x	x
CCOC(=O)N1CCN(C(=O)c2cnn3c(C(F)F)cc(-c4ccc(C)cc4)nc23)CC1	n	n	n	n	x	x
CCCn1cc(C(=O)Nc2ccc(Oc3cccnc3)cc2)c2ccccc21	x	n	x	x	x	x
COc1cc2c(c(OC)c1OC)C1(CCCCC1)CC2NCC=C(C)C (stereo not given)	x	n	x	x	x	x
SMILES	ABCB6 inh MLPCN	PG9 Ab binder	Arr AP2 block	hiPSC survival	Arr-AP2 CP1	GST-FITC bead
CCn1c(=NC(=O)c2cccc(N3C(=O)CCC3=O)c2)sc2c(OC)ccc(OC)c21	n	n	n	n	x	x
CC1(C(=O)NS(=O)(=O)c2cccc(C#N)c2)CCN1C(=O)C1(c2ccc(Cl)cc2)CC1 (stereo not given)	n	n	x	n	x	x
Cc1ccc2cc(CN(CC3CCCO3)C(=O)NC3CCCCC3)c(=O)[nH]c2c1C (stereo not given)	n	n	n	n	n	n
COC(=O)c1cc2c(c3c4ccccc4n(S(=O)(=O)c4ccc(OC)cc4)c13)C(=O)N(Cc1ccco1)C2	x	n	x	x	x	x
C#CCOCCOCCOCCNc1nc(N2CCN(C(=O)CCCCCCCCCCNC(=O)[C@H](CO)n3cc(CCCSC)nn3)CC2)nc(N2CCN(C(=O)CCCCCCCCCCNC(=O)[C@H](CO)n3cc(CCCSC)nn3)CC2)n1	74	n	n	n	x	x
CCCCNc1ccc2c(c1)OC[C@H](Cc1ccccc1)NS2(=O)=O	x	n	x	x	x	x
NC(=O)NN=C1CCC(O)CC1CC(=O)O (stereo not given)	x	n	x	x	x	x
O=S(=O)(c1ccc(C(F)(F)F)cc1)N1CCCc2nc(-c3ccc(Br)cc3)ccc21	x	n	x	x	x	x
CN1CCCCC(NC(=O)c2c(F)cccc2F)C1=O (stereo not given)	x	n	x	x	x	x
COC(=O)c1ccc2c(=O)n(CCCCCC(=O)NC3CCCCC3)c(=O)[nH]c2c1	x	n	x	x	x	x
Nc1c(N(C(=O)Nc2ccc(Cl)c(Cl)c2)C2CCCC2)c(=O)[nH]c(=O)n1Cc1ccccc1	n	n	84	n	n	n
COc1ccc(NC(=S)N2CCCC(c3nc4ccc(C)cc4[nH]3)C2)cc1 (stereo not given)	n	n	57	n	n	n
COc1cccc2cc(C(=O)C3=C(O)C(=O)N(Cc4ccco4)C3c3cccnc3)oc12 (stereo not given)	n	x	n	n	x	x
CC(C)CCN1CCN(Cc2ccc(C#CC(C)(C)O)s2)CC1CCO (stereo not given)	n	n	62	n	n	n
COc1ccc(CNc2ncnc3cc(Cl)ccc23)cc1OC	n	n	n	n	x	x
Cc1[nH]c2ccccc2c1C(=O)CSc1nc2cc(S(=O)(=O)N3CCCCC3)ccc2o1	69.0	n	n	n	x	x
O=S(=O)(NCc1ccc(Cl)c(Cl)c1)c1cc(Cl)ccc1N1CC[C@@H](O)C1	x	n	x	x	x	x
COc1cc(C(=O)Nc2nc3ccccc3s2)ccc1OCc1c(C)noc1C	n	11.0	n	n	x	x
O=S(=O)(c1cccc2cnccc12)N1CCNCC1	n	n	n	27	x	x
O=C1CC(Cc2ccc(Cl)cc2)C(=O)N1c1ccncc1 (stereo not given)	n	n	n	n	x	x
O=C(N[C@H](C(=O)N1CCC[C@H]1C(=O)NC1CCCC1)C1CCCCC1)c1ccc(Cl)c(Cl)c1	x	n	x	x	x	x
Cc1nc(SCC(=O)NCc2ccco2)c2oc3ccccc3c2n1	n	n	n	n	x	x
CCC(C(=O)Nc1ccc2c(c1)OCCO2)n1c(=O)[nH]c2ccccc2c1=O (stereo not given)	n	n	n	n	n	n
CC(C)(C)c1ccc(S(=O)(=O)NC(=O)C2(C)CCN2C(=O)C2(c3ccccc3)CC2)cc1 (stereo not given)	n	n	x	n	x	x
CCOC(=O)C1=CCN(S(=O)(=O)c2cccc(Cl)c2)C1c1cccc(Br)c1 (stereo not given)	x	n	x	x	x	x
CN1C/C(=C/c2cccnc2)C(=O)/C(=C/c2cccnc2)C1	n	n	n	24	x	x

Screening data as filed in PubChem BioAssay.
